One assay addresses Protease (Human immunodeficiency virus 1, UniProt Q9YQ12). The assay can be described thus: Inhibition of wild-type HIV1 BH10 protease expressed in Escherichia coli by spectrophotometric assay. The method, boiled down: (§1)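 Recombinant PR refolded from inclusion bodies and purified. 8-10 pmol enzyme in 1 mL 0.1 M sodium acetate pH 4.7, 0.3 M NaCl, 4 mM EDTA. Ki obtained by fitting the Williams–Morrison competitive inhibition equation.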

Assay [1] addresses Human immunodeficiency virus type 1 protease (Human immunodeficiency virus 1, UniProt Q72874, A71V/I54V/I84V/L10I/L24I/L33F/L63P/M46L/V82A). Briefly: Inhibition of HIV1 recombinant protease L10I/L24I/L33F/M46L/I54V/L63P/A71V/V82A/I84V mutant expressed in Escherichia coli by spectrophotometric assay. The procedure, abridged: as §1
Assay [2] can be described thus: Ratio of Ki for HIV1 recombinant protease A71V/V82T/I84V mutant to Ki for wild-type HIV1 BH10 protease. The arrangement: species or system Human immunodeficiency virus 1.
The target in assay [3] is Human immunodeficiency virus type 1 protease (Human immunodeficiency virus 1, UniProt Q72874, A71V/I84V/V82T). Briefly: Inhibition of HIV1 recombinant protease A71V/V82T/I84V mutant expressed in Escherichia coli by spectrophotometric assay. The procedure, abridged: as §1
Assay [4] has as its target Human immunodeficiency virus type 1 protease (Human immunodeficiency virus 1, UniProt Q72874, A71V/E35D/F53L/H69K/I54V/I84V/I93L/K20R/L10F/L19I/L33F/L63P/L89M/L90M/M36I/R41K/T74P). Briefly: Inhibition of HIV1 recombinant protease L10F/L19I/K20R/L33F/E35D/M36I/R41K/F53L/I54V/L63P/H69K/A71V/T74P/I84V/L89M/L90M/I93L mutant expressed in Escherichia coli by spectrophotometric assay. The method, boiled down: as §1

Assay [5] in a line: Ratio of Ki for HIV1 recombinant protease L10F/L19I/K20R/L33F/E35D/M36I/R41K/F53L/I54V/L63P/H69K/A71V/T74P/I84V/L89M/L90M/I93L mutant to Ki for wild-type HIV1 BH10 protease. Also noted: species or system Human immunodeficiency virus 1.
Assay [6] has as its target Human immunodeficiency virus type 1 protease (Human immunodeficiency virus 1, UniProt Q72874, I47A/V32I). Briefly: Inhibition of HIV1 recombinant protease V32I/I47A mutant expressed in Escherichia coli by spectrophotometric assay. The procedure, abridged: as §1
Assay [7] is described as follows: Ratio of Ki for HIV1 recombinant protease V32I/I47A mutant to Ki for wild-type HIV1 BH10 protease. The arrangement: species or system Human immunodeficiency virus 1.
Assay [8] has as its target Human immunodeficiency virus type 1 protease (Human immunodeficiency virus 1, UniProt Q72874, A71V/I84V/M46I/V82T). Briefly: Inhibition of HIV1 recombinant protease M46I/A71V/V82T/I84V mutant expressed in Escherichia coli by spectrophotometric assay. The method, boiled down:
as §1

A short description of assay [9]: Ratio of Ki for HIV1 recombinant protease M46I/A71V/V82T/I84V mutant to Ki for wild-type HIV1 BH10 protease. The arrangement: species or system Human immunodeficiency virus 1.
Assay [10] deals with Human immunodeficiency virus type 1 protease (Human immunodeficiency virus 1, UniProt Q72874, D30N/N88D). Briefly: Inhibition of HIV1 recombinant protease D30N/N88D mutant expressed in Escherichia coli by spectrophotometric assay. The method, boiled down: as §1
A short description of assay [11]: Ratio of Ki for HIV1 recombinant protease D30N/N88D mutant to Ki for wild-type HIV1 BH10 protease. Also noted: species or system Human immunodeficiency virus 1.
Assay [12] in a line: Ratio of Ki for HIV1 recombinant protease L10I/L24I/L33F/M46L/[…]/L63P/A71V/V82A/I84V mutant to Ki for wild-type HIV1 BH10 protease expressed in Escherichia coli. The arrangement: species or system Human immunodeficiency virus 1.
Assay [13] is described as follows: Ratio of Ki for HIV1 recombinant protease L10I/I15V/E35D/N37S/R41K/I62V/L63P/A71V/G73S/L90M mutant to Ki for wild-type HIV1 BH10 protease. The arrangement: species or system Human immunodeficiency virus 1.
For assay [14], the target named is Human immunodeficiency virus type 1 protease (Human immunodeficiency virus 1, UniProt Q72874, A71V/E35D/G73S/I15V/I62V/L10I/L63P/L90M/N37S/R41K). The assay can be described thus: Inhibition of HIV1 recombinant protease L10I/I15V/E35D/N37S/R41K/I62V/L63P/A71V/G73S/L90M mutant expressed in Escherichia coli by spectrophotometric assay.

We go through three compounds from ChEMBL document CHEMBL1155806, “Inorganic polyhedral metallacarborane inhibitors of HIV protease: a new approach to overcoming antiviral resistance” (J Med Chem, 2008).

The structures appear in SMILES notation.

In the case of `CC(C)CN(C[C@@H](O)[C@H](Cc1ccccc1)NC(=O)O[C@H]1CCOC1)S(=O)(=O)c1ccc(N)cc1`, the Ki on Protease was […]; in assay [1], 4.1 nM.

With `Cc1c(O)cccc1C(=O)N[C@@H](CSc1ccccc1)[C@H](O)CN1C[C@H]2CCCC[C@H]2C[C@H]1C(=O)NC(C)(C)C`, the Ki at Protease is 0.07 nM.

As to `COC(=O)N[C@H](C(=O)N[C@@H](Cc1ccccc1)[C@@H](O)CN(Cc1ccc(-c2ccccn2)cc1)NC(=O)[C@@H](NC(=O)OC)C(C)(C)C)C(C)(C)C` [ATAZANAVIR], the Ki ratio was 9.4 in assay [2]; 2.3 in assay [5]; 7.1 in assay [7]; 32 in assay [9]; 2.3 in assay [11]; 50 in [12]. Also, the Ki ratio in assay [13] was 3.2. The Ki turned out to be 0.23 nM in assay [3]; 0.054 nM in [4]; 0.024 nM at Protease; 0.17 nM in [6]; 1.2 nM in [1]; 0.76 nM in [8]. For the same compound, the figures for the inhibitory constant (Ki) in [10] and in assay [14] were 0.055 nM and 0.076 nM, respectively.

The Ki is the equilibrium dissociation constant of an inhibitor or competing ligand from its target.
